Experimental data taken from ChEMBL document CHEMBL4261550, “Triazolopyrimidines identified as reversible myeloperoxidase inhibitors” (Medchemcomm, 2017).
Calls of active or inactive are those of the source. No cut-off for these calls is given here.

How the values were obtained:
Myeloperoxidase = target: T1, Myeloperoxidase (Homo sapiens, UniProt P05164); assay: Inhibition of MPO in human neutrophils assessed as reduction in PMA-stimulated HOCl production incubated for 3 mins and measured for 25 mins by luminol reagent based luminescence assay
T1 sequence (P05164 whole entry): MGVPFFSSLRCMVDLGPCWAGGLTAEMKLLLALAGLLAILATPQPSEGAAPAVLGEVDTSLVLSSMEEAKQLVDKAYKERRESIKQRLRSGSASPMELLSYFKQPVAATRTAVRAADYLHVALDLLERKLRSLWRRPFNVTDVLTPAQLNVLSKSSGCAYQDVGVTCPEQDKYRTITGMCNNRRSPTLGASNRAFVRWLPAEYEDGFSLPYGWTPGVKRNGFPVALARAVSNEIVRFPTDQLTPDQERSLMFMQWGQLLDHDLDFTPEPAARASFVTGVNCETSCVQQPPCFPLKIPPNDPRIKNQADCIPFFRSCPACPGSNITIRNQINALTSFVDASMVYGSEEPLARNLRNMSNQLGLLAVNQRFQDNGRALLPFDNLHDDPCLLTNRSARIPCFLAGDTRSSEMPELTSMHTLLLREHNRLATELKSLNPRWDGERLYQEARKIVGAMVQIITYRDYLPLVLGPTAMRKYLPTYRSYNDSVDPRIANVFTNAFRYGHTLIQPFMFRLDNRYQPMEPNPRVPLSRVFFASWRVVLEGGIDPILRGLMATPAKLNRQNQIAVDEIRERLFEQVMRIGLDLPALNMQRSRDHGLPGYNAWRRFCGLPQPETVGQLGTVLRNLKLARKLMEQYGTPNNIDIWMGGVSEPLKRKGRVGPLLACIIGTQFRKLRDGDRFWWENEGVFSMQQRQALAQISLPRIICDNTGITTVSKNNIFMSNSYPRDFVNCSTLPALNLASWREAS
Summary of the method: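 Neutrophils from healthy donors isolated by dextran sedimentation then Ficoll-Paque, resuspended in HBSS; 1.106 cells/mL stimulated with 100 nM PMA; inhibitor 22 μM down to 1 nM (1:3, 10 doses) in 10% ethanol/50% PEG/40% water, 3 min at rt; luminol 100 μM final, read 25 min at 37 °C; rate taken from initial linear region.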

[1] = Hypochlorus scavenging activity at 10 uM in presence of sodium hypochlorite after 15 mins by APF dye based fluorescence assay relative to control; type: functional
Summary of the method: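 NaOCl-scavenger counterscreen in 1536-well format: 50 μM NaOCl in place of MPO with APF reagent, compound 10 μM final; fluorescence intensity read after 15 min incubation; ≥20% loss of fluorescence flagged as interference.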

Thyroid peroxidase = target: T2, Thyroid peroxidase (Homo sapiens, UniProt P07202); assay: Inhibition of recombinant human C-terminal His6-tagged TPO (15 to 839 residues) expressed in baculovirus infected insect cells assessed as reduction in H2O2-catalyzed 3,5-iodo tyrosine formation using 3-iodotyrosine and potassium iodide preincubated for 10 mins followed by 3,5-iodo tyrosine/potassium iodide/H2O2 addition and measured after 15 mins
T2 sequence (P07202 whole entry): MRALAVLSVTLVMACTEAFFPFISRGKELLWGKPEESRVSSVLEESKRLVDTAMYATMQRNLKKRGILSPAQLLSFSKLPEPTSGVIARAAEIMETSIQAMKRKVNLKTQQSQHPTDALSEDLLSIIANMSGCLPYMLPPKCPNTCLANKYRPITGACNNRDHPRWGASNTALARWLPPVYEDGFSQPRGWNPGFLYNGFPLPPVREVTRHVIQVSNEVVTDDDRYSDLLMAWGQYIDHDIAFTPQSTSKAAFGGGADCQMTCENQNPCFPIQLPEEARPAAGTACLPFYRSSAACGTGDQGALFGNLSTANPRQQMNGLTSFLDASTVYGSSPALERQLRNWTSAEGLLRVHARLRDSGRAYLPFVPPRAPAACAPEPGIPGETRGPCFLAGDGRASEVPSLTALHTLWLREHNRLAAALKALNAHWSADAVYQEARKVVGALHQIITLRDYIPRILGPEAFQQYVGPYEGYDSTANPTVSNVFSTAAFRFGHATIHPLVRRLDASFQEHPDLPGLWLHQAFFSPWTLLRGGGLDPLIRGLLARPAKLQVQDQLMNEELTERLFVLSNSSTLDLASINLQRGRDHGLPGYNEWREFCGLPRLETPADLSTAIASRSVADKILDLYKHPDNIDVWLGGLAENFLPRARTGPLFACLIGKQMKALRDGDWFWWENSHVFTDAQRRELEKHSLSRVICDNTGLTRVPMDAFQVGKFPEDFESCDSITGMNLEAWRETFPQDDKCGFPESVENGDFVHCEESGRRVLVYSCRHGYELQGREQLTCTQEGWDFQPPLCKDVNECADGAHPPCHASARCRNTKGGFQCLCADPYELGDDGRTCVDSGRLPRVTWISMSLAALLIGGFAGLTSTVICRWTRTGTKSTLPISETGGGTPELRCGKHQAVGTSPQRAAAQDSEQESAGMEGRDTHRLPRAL
Summary of the method: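 TPO residues 15–839 with C-terminal His6, baculovirus/T. ni expressed, purified by Ni affinity, anion exchange and size exclusion; 4.0 nM in 100 mM KPi pH 7.4, 10 min rt preincubation with inhibitor; then 400 μM KI/240 μM 3-iodotyrosine mix and 20 μM H2O2 (added solutions); 3,5-iodotyrosine formation monitored.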

[2] = target: T3, Myeloperoxidase (Homo sapiens) (UniProt P05164); assay: Substrate activity at human MPO assessed as reversion of enzyme to resting state at 40 uM in presence of H2O2 by stopped flow assay
T3 sequence (whole entry): T1 sequence (P05164 whole entry)
Summary of the method: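 Stopped-flow at 25 °C: syringe 1 with 2 μM MPO and 5 μM H2O2 in phosphate buffer, syringe 2 with inhibitor and 5 μM H2O2; equal volumes rapidly mixed, spectra acquired in PDA mode to follow several MPO species; representative of numerous replicates.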

Cytochrome P450 3A4 = Cytochrome P450 3A4 (Homo sapiens, UniProt P08684); assay: Inhibition of CYP3A4 (unknown origin); type: ADME
Sequence of Cytochrome P450 3A4 (P08684 whole entry): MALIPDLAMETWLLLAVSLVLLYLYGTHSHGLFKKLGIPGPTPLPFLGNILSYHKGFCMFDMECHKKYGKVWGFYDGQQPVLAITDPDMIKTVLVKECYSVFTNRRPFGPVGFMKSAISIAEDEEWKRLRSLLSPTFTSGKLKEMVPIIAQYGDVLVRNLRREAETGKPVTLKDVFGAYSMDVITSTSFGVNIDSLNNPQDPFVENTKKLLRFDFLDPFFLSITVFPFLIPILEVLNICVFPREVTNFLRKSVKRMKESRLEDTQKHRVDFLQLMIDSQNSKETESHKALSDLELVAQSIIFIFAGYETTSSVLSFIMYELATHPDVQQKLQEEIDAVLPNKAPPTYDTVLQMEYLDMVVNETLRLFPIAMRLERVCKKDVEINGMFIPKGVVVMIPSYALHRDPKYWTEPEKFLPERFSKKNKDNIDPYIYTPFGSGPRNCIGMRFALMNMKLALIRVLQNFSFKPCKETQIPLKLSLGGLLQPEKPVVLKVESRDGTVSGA

[3] = Plasma concentration in PMA-stimulated C57BL6 mouse neutrophil degranulation model at 30 mg/kg, po after 20 mins; type: ADME, organism-based
Mus musculus = assay: In vivo inhibition of MPO in PMA-stimulated C57BL6 mouse neutrophil degranulation model assessed as reduction in HOCl production at 30 mg/kg, po pretreated for 20 mins followed by PMA stimulation and measured after 2 mins by luminol chemiluminescence assay relative to control; type: functional
Summary of the method: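 C57Bl6 mice dosed orally 30 mpk or vehicle 20 min before retro-orbital PMA 0.62 mg/kg; blood drawn 2 min after PMA and held on ice; 100 μL blood mixed with luminol, chemiluminescence read kinetically 25 min at 37 °C, HOCl production rate calculated.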

| Structure (SMILES) | IC50 (Myeloperoxidase) [µM] | Activity [1] [%] | IC50 (Thyroid peroxidase) [µM] | Activity [2] | IC50 (Cytochrome P450 3A4) [µM] | concentration at 20 min [3] [µM] | inhibition in vivo at 30 mg/kg (Mus musculus) [%] |
| --- | --- | --- | --- | --- | --- | --- | --- |
| Nc1ccc(Oc2cc(Cl)c(Cl)cc2Cl)cn1 | 1.7 | < 20 | 6 | Active |  |  |  |
| Nc1nc(OCc2ccccc2)c2[nH]nnc2n1 | 5 | < 20 | > 30 | inactive | 14 | 180 | 50 |
